# Screening data deposited in PubChem BioAssay by several laboratories.
# Scp1 inh: inhibitors of human Scp-1 phosphatase; actives 0.88% (n = 340,000); inhibition, % at 20 µM; Recombinant Scp1, phosphopeptide, malachite green phosphate absorbance;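 active means inhibition above about 50% at 20 µM, limit read from the data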
#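 Test system: SCP-1 phosphatase catalytic domain, residues 76-261; measured by: colorimetric phosphate reagent with accelerator and stabiliser, absorbance at 630 nm; timing: enzyme reaction 45 min at room temperature, colour 5 min, stabilisation 30 min; also added: Phosphorylated 17-residue peptide substrate; compound dosing: one concentration, 20 µM, with 1.0% DMSO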
# F508del corr: correctors of CFTR F508del function in bronchial epithelial cells | CFBE cells, YFP halide quenching; stimulated with forskolin plus potentiator P3; % fluorescence drop versus neutral controls | activity (quench increase), % at 7.58 µM | actives 0.36% (n = 350,000) | AID 720511;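 active means mean added fluorescence quench of at least 8% versus neutral control, with both replicates also reaching 8%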;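 further: cells transiently co-express mutant CFTR-F508del with the halide-sensitive YFP; corrector assay measuring rescue of mutant channel to the surface after 24 h compound exposure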
# DNMT1 inh: inhibitors of human DNMT1; DNMT1 molecular beacon, Hinp1I cleavage, fluorescence; P26358; actives 0.83% (n = 360,000); inhibition (reported as % activation of signal), % at 10 µM; AID 588458; in the data active means inhibition above about 50%
# Target sequence (P26358 504-1616 limits assumed): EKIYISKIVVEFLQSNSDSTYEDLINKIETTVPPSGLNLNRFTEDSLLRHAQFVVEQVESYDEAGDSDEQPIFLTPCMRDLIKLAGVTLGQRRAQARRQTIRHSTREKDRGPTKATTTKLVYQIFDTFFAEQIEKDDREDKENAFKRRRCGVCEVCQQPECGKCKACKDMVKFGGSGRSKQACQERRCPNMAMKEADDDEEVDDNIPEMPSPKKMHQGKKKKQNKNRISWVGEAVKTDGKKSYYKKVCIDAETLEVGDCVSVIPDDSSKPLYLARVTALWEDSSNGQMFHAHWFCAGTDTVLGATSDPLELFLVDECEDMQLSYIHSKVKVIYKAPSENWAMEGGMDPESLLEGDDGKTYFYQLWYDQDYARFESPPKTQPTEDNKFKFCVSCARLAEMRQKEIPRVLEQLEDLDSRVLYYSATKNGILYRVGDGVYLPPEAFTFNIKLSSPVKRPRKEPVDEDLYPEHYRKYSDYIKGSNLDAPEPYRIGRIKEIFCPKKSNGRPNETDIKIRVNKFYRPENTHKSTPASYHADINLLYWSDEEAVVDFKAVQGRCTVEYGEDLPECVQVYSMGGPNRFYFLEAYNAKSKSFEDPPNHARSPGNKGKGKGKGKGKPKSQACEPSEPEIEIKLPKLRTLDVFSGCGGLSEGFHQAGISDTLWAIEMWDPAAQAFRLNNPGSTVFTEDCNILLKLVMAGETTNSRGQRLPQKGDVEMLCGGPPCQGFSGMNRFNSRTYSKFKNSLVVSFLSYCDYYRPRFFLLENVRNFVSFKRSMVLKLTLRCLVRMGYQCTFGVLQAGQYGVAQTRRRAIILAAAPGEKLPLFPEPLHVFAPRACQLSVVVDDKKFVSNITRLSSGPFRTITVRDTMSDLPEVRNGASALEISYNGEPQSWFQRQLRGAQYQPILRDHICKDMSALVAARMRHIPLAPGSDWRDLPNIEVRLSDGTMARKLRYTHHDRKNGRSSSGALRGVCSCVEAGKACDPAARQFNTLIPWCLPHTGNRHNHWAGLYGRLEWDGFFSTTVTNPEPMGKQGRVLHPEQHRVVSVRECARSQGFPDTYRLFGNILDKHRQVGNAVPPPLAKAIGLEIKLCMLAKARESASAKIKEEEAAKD
# LMPTP inh: blocks human LMPTP phosphatase | AID 651560 | recombinant LMPTP-A, OMFP fluorogenic substrate, fluorescence intensity | actives 0.22% (n = 360,000) | inhibition, % at 20 µM | P24666;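 active means compounds that cut the enzyme signal by at least half of the control window in the single-dose screen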
#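 test system = LMPTP-A | amount = 0.625 nM LMPTP-A final | reagent = fluorogenic phosphatase substrate OMFP at 400 µM final | incubation = 50 min at room temperature | benchmarks = no-enzyme low control, uninhibited high control | medium = Bis-Tris pH 6.0, DTT, detergent | signal = fluorescence intensity of OMFP turnover product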
# SUMO1-SIM PPI: SUMO1-SIM interaction modulation; inhibition, % at 20 µM; AID 602429; actives 0.33% (n = 360,000); SUMO1 binding to a labelled peptide, TR-FRET, 1 h; in the data active means inhibition above about 37%
# STEP block: STEP (human) phosphatase inhibition; recombinant STEP, OMFP fluorogenic substrate, fluorescence; inhibition, % at 20 µM; actives 0.25% (n = 360,000); AID 588621;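 active means inhibition at 20 µM, scaled per plate between control wells, above about 37%, limit read from the data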
#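 Material: STEP (striatal-enriched tyrosine phosphatase) enzyme, cell-free | Medium: 50 mM Bis-Tris pH 6.0 with 2.5 mM DTT and 0.005% Tween 20 | Read-out: Percent inhibition scaled to no-enzyme and uninhibited-enzyme controls, plate-pattern corrected | Signal: Fluorescence read at 480 nm ex / 540 nm em | Times: 20 min reaction, room temperature, in the dark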
# A number is an active result; i = inactive; ? = inconclusive; nt = not tested or not shown. A selection: hits, their analogues and other compounds. The true share with any hit is near 1.6%.
SMILES,Scp1 inh,F508del corr,DNMT1 inh,LMPTP inh,SUMO1-SIM PPI,STEP block
CCn1c(/C=C/N(C)c2ccccc2)[n+](CC)c2ccc(Cl)cc21,74.0,nt,i,i,i,i
CN(C)CCNC(=O)c1sc2nc(-c3ccccc3)cc(C(F)(F)F)c2c1N,i,i,i,i,i,i
CO[C@H]1CN(C)C(=O)c2ccc(NS(=O)(=O)c3ccc(C)cc3)cc2OC[C@@H](C)N(C(=O)NC(C)C)C[C@@H]1C,nt,i,nt,nt,nt,nt
CCN1/C(=C/c2ccc3cc(C)cc(C)c3[n+]2CC)Sc2cc(C)ccc21,i,65,i,48,i,i
CO[C@@H](CN(C)S(=O)(=O)c1ccc(C)cc1)[C@H](C)CN([C@@H](C)CO)S(=O)(=O)c1cccc(Cl)c1,nt,11,nt,nt,nt,nt
N#Cc1c(/N=C/c2ccc(-c3ccc(C(=O)O)c(Cl)c3)o2)sc2c1CCCC2,i,i,i,i,i,i
O=C(C[C@@H]1C=C[C@H](NC(=O)c2cnccn2)[C@@H](CO)O1)NCc1ccccc1F,nt,i,nt,nt,nt,nt
O=C(O)c1cc(N2N=C(C(F)(F)F)/C(=C/C=C/c3ccco3)C2=O)ccc1Cl,69,i,84,78,105,94
Cc1ccc(S(=O)(=O)Nc2ccc3c(c2)C(=O)N([C@H](C)CO)C[C@@H](C)[C@H](CN(C)Cc2ccncc2)OCCCC[C@@H](C)O3)cc1,nt,i,nt,nt,nt,nt
O=C(NN1C(=O)/C(=C/c2ccc(O)c(O)c2)SC1=S)c1ccccc1,i,i,50,i,i,i
CC1CN(S(=O)(=O)c2cccc(C(=O)Nc3cc(Cl)ccc3N3CCOCC3)c2)CC(C)O1 (stereo unspecified),i,20,i,i,i,i
COc1ccc(NC(=O)N(C)C[C@@H]2Oc3ccc(NC(=O)Nc4ccc5c(c4)OCO5)cc3CC(=O)N([C@H](C)CO)C[C@H]2C)cc1,nt,i,nt,nt,nt,nt
C[C@H]1C[C@H]2[C@@H]3CCC4=CC(=O)C=C[C@]4(C)[C@@]3(F)[C@@H](O)C[C@]2(C)[C@@]1(O)C(=O)CO,i,10,i,i,i,i
O=C(C[C@H]1C[C@@H]2c3cc(NS(=O)(=O)c4ccc(F)cc4)ccc3O[C@@H]2[C@@H](CO)O1)NCc1ccc(-c2ccccc2)cc1,nt,i,nt,nt,nt,nt
COc1ccccc1NC(=S)N(Cc1ccco1)Cc1cc2cc(C)cc(C)c2[nH]c1=O,i,10,i,i,i,i
COc1ccc(Br)cc1/C=c1\sc2nc(-c3ccco3)nn2c1=O,88.0,nt,105.7,i,i,i
CCCC#Cc1ccc2c(c1)O[C@@H](CN(C)C)[C@H](C)CN([C@H](C)CO)S2(=O)=O,nt,i,nt,nt,nt,nt
O=C(C[n+]1ccc(CCSc2ccc(F)cc2)cc1)c1ccccc1,i,nt,i,54,i,i
CCN(CC)C(=O)c1oc2ccc(S(=O)(=O)N3CC(C)CC(C)C3)cc2c1C (stereo unspecified),i,9.2,i,i,i,i
COc1ccccc1S(=O)(=O)Cc1ccc(C(=O)N2CCN(c3ccc(C)cc3)C(C)C2)o1 (stereo unspecified),i,i,i,i,i,i
COc1ccc(CN(C)C[C@@H]2OCCCC[C@@H](C)Oc3ccc(NC(=O)Nc4c(C)noc4C)cc3C(=O)N([C@@H](C)CO)C[C@@H]2C)cc1,nt,i,nt,nt,nt,nt
COc1ccc(CCn2c(NN)nc3c2c(=O)[nH]c(=O)n3C)cc1,i,?,75.2,i,i,i
COc1ccc(C#Cc2ccc([C@@H]3[C@H]4CN(C(=O)Nc5ccccc5F)CC(=O)N4[C@H]3CO)cc2)cc1,nt,i,nt,nt,nt,nt
COc1ccc2c3c([nH]c2c1)[C@H](CO)N(C(=O)C1CCC1)CC31CN(C(=O)c2ccncc2)C1,nt,i,nt,nt,nt,nt
COc1ccc(-c2ccc([C@H]3[C@H](CO)N4CCCCN(C(=O)NC(C)C)C[C@@H]34)cc2)cc1,nt,i,nt,nt,nt,nt
SMILES,Scp1 inh,F508del corr,DNMT1 inh,LMPTP inh,SUMO1-SIM PPI,STEP block
Cc1cc(N2CCN(c3nc(-c4ccccc4)cs3)CC2)c2ccccc2n1,i,i,i,82,i,i
Nc1nc(Cl)nc2c1ncn2C1OC(CO)C(O)C1O (stereo unspecified),nt,i,i,i,i,i
O=C(NC1CCCC1)c1sc(=S)n2c1[nH]c(=O)c1ccccc12,58,nt,i,i,i,i
Cc1csc(NC(=O)CCn2c(=O)oc3ccccc32)n1,i,nt,i,i,i,i
COc1ccc(NC(=O)N(C)C[C@@H]2Oc3cc(C#CCC(C)C)ccc3S(=O)(=O)N([C@H](C)CO)C[C@@H]2C)cc1,nt,9.2,nt,nt,nt,nt
C[C@@H]1CN([C@H](C)CO)C(=O)c2cc(NS(=O)(=O)c3cn(C)cn3)ccc2O[C@H]1CN(C)CC1CCCCC1,nt,i,nt,nt,nt,nt
CC(=O)Nc1cccc(-c2ccnc3c2CC(C)(C(=O)NCc2cccs2)O3)c1 (stereo unspecified),nt,9.9,i,i,i,i
O=C1c2c(O)cccc2Cc2cccc(O)c21,i,i,95,i,i,i
COCC(=O)Nc1ccc2c(c1)C(=O)N(C)C[C@@H](OC)[C@@H](C)CN(CCC(F)(F)F)[C@H](C)CO2,nt,i,nt,nt,nt,nt
CC(=O)N1CC2(C1)[C@H](c1ccc(-c3cccc(F)c3)cc1)[C@H](CO)N2CC1CCOCC1,nt,i,nt,nt,nt,nt
C[C@@H]1CCCCO[C@@H](CN(C)S(=O)(=O)c2ccc(Cl)cc2)[C@@H](C)CN([C@@H](C)CO)C(=O)c2cc(NS(=O)(=O)c3cn(C)cn3)ccc2O1,nt,i,nt,nt,nt,nt
COc1ccccc1N=C1NC(=O)/C(=C/c2ccc(N(C)C)cc2)S1,i,15.3,i,i,i,i
O=C(c1cc(C2CCCCN2S(=O)(=O)c2cccs2)on1)N1CCOCC1 (stereo unspecified),nt,i,i,i,44,i
COc1c(N2CCN(C(=S)NCc3ccccc3)C(C)C2)c(F)cc2c(=O)c(C(=O)O)cn(C3CC3)c12 (stereo unspecified),i,nt,i,53,i,i
COc1ccc(N(C)S(=O)(=O)c2cccc(C(=O)NCC3CCCCC3)c2)cc1,i,8.7,i,i,i,i
C=CCN(CC=C)S(=O)(=O)c1ccc(NC(=S)NC(=O)/C=C/c2ccccc2)cc1,i,nt,i,i,63.3,i
O=C1/C(=C/C=C/c2ccco2)SC(=S)N1NS(=O)(=O)c1ccccc1,82.2,i,86.9,61.5,112.2,42.6
CC(C(=O)O)N1C(=O)/C(=C/C=C/c2ccco2)SC1=S (stereo unspecified),79.0,nt,83.3,77.7,99.9,99.1
COc1ccccc1N1CCN(/N=C/C=C\c2ccccc2[N+](=O)[O-])CC1,i,15.2,i,i,i,i
N#Cc1c(N)n(C2CCCCC2)c2nc3ccccc3nc12,i,nt,i,i,i,i
CC(C(=O)N(C)C1CCS(=O)(=O)C1)N1C(=O)/C(=C/c2ccc(F)cc2)SC1=S (stereo unspecified),i,i,i,i,i,i
COc1ccc(Cl)cc1NC(=O)CN(C)CC(=O)Nc1cc(OC)c(OC)c(OC)c1,i,13,i,i,i,i
COc1ccc(NC(=O)N(C)C[C@@H]2Oc3ccc(NC(=O)CCCCCC(=O)Nc4ccccc4N)cc3CC(=O)N([C@@H](C)CO)C[C@H]2C)cc1,nt,i,nt,nt,nt,nt
